Experimental data published in the RNAGym collection of RNA variant scans (doi:10.1126/science.aae0568).
Variants at the floor of the assay were thinned out.

B1: tRNA (parent)
chain: GUUCCGUUGGCGUAAUGGUAACGCGUCUCCCUCCUAAGGAGAAGACUGCGGGUUCGAGUCCCGUACGGAACG

Variants of: B1
Assay: yeast fitness relative to wild type (ratio to wild type); higher = fitter; tRNA-Arg(CCU), competitive growth, 37 C, YPD
Procedure, shortened: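 Genotype frequency changes were the basis for Darwinian fitness relative to wild type. The frequencies came from 100-nucleotide paired-end sequencing of gene amplicons from the start population and each end population of pooled yeast strains with tRNA-Arg(CCU) gene variants at the native locus. Competition ran in YPD at 37°C for 24 hours in six replicates, genotypes needed ≥ 100 starting reads, and estimates < 0.5 were set to 0.5.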

Row | Variant | yeast fitness
1 | GGUCCGUUGGCGUAAUGGUAACGCGUCUCCCUCCUACGGAGAAGACUGCGGGUUCGAGUCUCGUACAGAACG [U2G A37C C61U G67A] | ≤ 0.5
2 | GGUCCGUUGGCGUAAUGGUAACGCGUCUCCCUCCUACGGAGAAGACUGCGAGUUCGAGUCCCGUACGGAACG [U2G A37C G51A] | ≤ 0.5
3 | GGUCCGUUGGCGUAAUGGUAACGCGUCUCCCUCCUAAGGCGAAGACUGCGGGUUCGAGUCCCGUACGGAACG [U2G A40C] | 0.698
4 | GGUCCGUUGGCGUAAUGGUAACGCGUCUCCCUCCUAAGGCCUAGACUGCGGGUUCGAGUCCCGUACGGAACG [U2G A40C G41C A42U] | ≤ 0.5
5 | GGUCCGUUGGCGUAAUGGUAACGCGUCUCCCUCCUAAGGCGAAGACUGCGGGUUCGAGUCCCGUACGCAACG [U2G A40C G68C] | 0.54
6 | GGUCCGUUGGCGUAAUGGUAACGCGUCUCCCUCCUAAGGGGAAGACUGCGGGUUCGAGUCCCGUACGGAACG [U2G A40G] | 0.803
7 | GGUCCGUUGGCGUAAUGGUAACGCGUCUCCCUCCUAAGGUGAAGACUGCGGGUUCGAGUCCCGUACGGAACG [U2G A40U] | 0.813
8 | GGUCCGUUGGCGUAAUGGUAACGCGUCUCCCUCCUAAGGUGAAGAGUGCGGGUUCGAGUCCCGUACGGAACG [U2G A40U C46G] | ≤ 0.5
9 | GGUCCGUUGGCGUAAUGGUAACGCGUCUCCCUCCUAAGGUGAAGACUGAGGGUUCGACUCCCCUACGGAACG [U2G A40U C49A G58C G63C] | ≤ 0.5
10 | GGUCCGUUGGCGUAAUGGUAACGCGUCUCCCUCCUAAGGUGAAGACUGCGGGUUUGAGUCCCGUACGGAACG [U2G A40U C55U] | ≤ 0.5
11 | GGUCCGUUGGCGUAAUGGUAACGCGUCUCCCUCCUAAGGUGAAGACUGCGGGUUUGAGUCCCGUACGGUACG [U2G A40U C55U A69U] | ≤ 0.5
12 | GGUCCGUUGGCGUAAUGGUAACGCGUCUCCCUCCUAAGGAGCAGACAGCGGGUUCGAGUCCCGUACGGAACG [U2G A42C U47A] | 0.573
13 | GGUCCGUUGGCGUAAUGGUAACGCGUCUCCCUCCUAAGGAGCAGACAGCGGGUUCGAGUCCCCUACGGAACG [U2G A42C U47A G63C] | 0.55
14 | GGUCCGUUGGCGUAAUGGUAACGCGUCUCCCUCCUAAGGAGGAGACUGCGGGUUCGAGUCCCGUACGGAACG [U2G A42G] | 0.866
15 | GGUCCGUUGGCGUAAUGGUAACGCGUCUCCCUCCUAAGGAGGAGACUGCGGGUUUGAGUCCCGUACGGAACG [U2G A42G C55U] | ≤ 0.5
16 | GGUCCGUUGGCGUAAUGGUAACGCGUCUCCCUCCUAAGGAGUAGACUGCGGGUUCGAGUCCCGUACGGAUCG [U2G A42U A70U] | 0.539
17 | GGUCCGUUGGCGUAAUGGUAACGCGUCUCCCUCCUAAGGAGUAGACUGCGGGUUCGAGUCCCGCACGGAACG [U2G A42U U64C] | ≤ 0.5
18 | GGUCCGUUGGCGUAAUGGUAACGCGUCUCCCUCCUAAGGAGUAGACUGCGGGUUCGAGUCCCGGACGGAACG [U2G A42U U64G] | ≤ 0.5
19 | GGUCCGUUGGCGUAAUGGUAACGCGUCUCCCUCCUAAGGAGAUGACCGCGGGUUCGAGUCCCGUACGGAACG [U2G A43U U47C] | 0.731

Row | Variant | yeast fitness
20 | GGUCCGUUGGCGUAAUGGUAACGCGUCUCCCUCCUAAGGAGAAGCCUGCGGGUUCGAGUCUCGUACGGAACG [U2G A45C C61U] | 0.615
21 | GGUCCGUUGGCGUAAUGGUAACGCGUCUCCCUCCUAAGGAGAAGCCUACGGGUUCGAGUCCCGUACGGAACG [U2G A45C G48A] | 0.622
22 | GGUCCGUUGGCGUAAUGGUAACGCGUCUCCCUCCUAAGGAGAAGGCUGCGGGUUCGAGUCCCGUCCGGAACG [U2G A45G A65C] | ≤ 0.5
23 | GGUCCGUUGGCGUAAUGGUAACGCGUCUCCCUCCUAAGGAGAAGUCUGUGGGUUCGAGUCGCGUACGGAACG [U2G A45U C49U C61G] | ≤ 0.5
24 | GGUCCGUUGGCGUAAUGGUAACGCGUCUCCCUCCUAAGGAGAAGUCUGCGGGUUCGAGUUCCGUACGGAACG [U2G A45U C60U] | 0.549
25 | GGUCCGUUGGCGUAAUGGUAACGCGUCUCCCUCCUAAGGAGAAGUCUGCGGGUUCGAGUCCCGUAUAGAACG [U2G A45U C66U G67A] | ≤ 0.5
26 | GGUCCGUUGGCGUAAUGGUAACGCGUCUCCCUCCUAAGGAGAAGACUGCGGGUUCGCGUCCCGUACGGAACG [U2G A57C] | 0.533
27 | GGUCCGUUGGCGUAAUGGUAACGCGUCUCCCUCCUAAGGAGAAGACUGCGGGUUCGCGUCCAGUCCGGAACG [U2G A57C C62A A65C] | ≤ 0.5
28 | GGUCCGUUGGCGUAAUGGUAACGCGUCUCCCUCCUAAGGAGAAGACUGCGGGUUCGAGUCCCGUGCGGAACG [U2G A65G] | 1.11
29 | GGUCCGUUGGCGUAAUGGUAACGCGUCUCCCUCCUAAGGAGAAGACUGCGGGUUCGAGUCCCGUUCGGAACG [U2G A65U] | 0.687
30 | GGUCCGUUGGCGUAAUGGUAACGCGUCUCCCUCCUAAGGAGAAGACUGCGGGUUCGAGUCCCGUACGGCACG [U2G A69C] | 0.93
31 | GGUCCGUUGGCGUAAUGGUAACGCGUCUCCCUCCUAAGGAGAAGACUGCGGGUUCGAGUCCCGUACGGCGCG [U2G A69C A70G] | 0.57
32 | GGUCCGUUGGCGUAAUGGUAACGCGUCUCCCUCCUAAGGAGAAGACUGCGGGUUCGAGUCCCGUACGGGACG [U2G A69G] | 0.975
33 | GGUCCGUUGGCGUAAUGGUAACGCGUCUCCCUCCUAAGGAGAAGACUGCGGGUUCGAGUCCCGUACGGUACG [U2G A69U] | 0.743
34 | GGUCCGUUGGCGUAAUGGUAACGCGUCUCCCUCCUAAGGAGAAGACUGCGGGUUCGAGUCCCGUACGGACCG [U2G A70C] | 0.836
35 | GGUACGUUGGCGUAAUGGUAACGCGUCUCCCUCCUAUGGAGAAGACUGCGGGUUCGAGUCCGGUACGGAACG [U2G C4A A37U C62G] | ≤ 0.5
36 | GGUACGUUGGCGUAAUGGUAACGCGUCUCCCUCCUAAGGAGAUGACUGCGGGUUCGAGUCCCGUACGGAACG [U2G C4A A43U] | 0.717
37 | GGUACGUUGGCGUAAUGGUAAUGCGUCGCCCUCCUAAGGAGUAGACUGCGGGUUCGAGUCCCGUACGGAACG [U2G C4A C22U U28G A42U] | ≤ 0.5
